Source: ChEMBL document CHEMBL1121840, “Synthesis and antiinflammatory activity of 2,2'-diaminobiphenyl derivatives” (J Med Chem, 1981)

What was measured:
Rattus norvegicus [1] = test: Compound was tested for antiinflammatory activity in rats by adjuvant arthritis test after peroral administration of 50 mg/kg dose; no significant effect; format: functional, organism-based; parameters: dose 50 mg/kg
Rattus norvegicus [2] = test: Compound was tested for antiinflammatory activity in rats by carrageenam edema test after peroral administration of 200 mg/kg dose; format: functional; conditions: route oral
Procedure, shortened: (§1)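 CD-COBS rats, both sexes. The drug was given orally as a suspension in 1% acacia gum (10 mL/kg), then carrageenan foot edema was induced per Winter et al. Read-out was % inhibition of edema; N = 5 rats per group; Dunnet's test. "No significant effect" means inhibition below 15%.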

Rattus norvegicus [3] = test: Compound was tested for antiinflammatory activity in rats by carrageenam edema test after peroral administration of 200 mg/kg dose; no significant effect; format: functional, organism-based; parameters: dose 200 mg/kg; procedure, shortened: as §1
Rattus norvegicus [4] = test: Compound was tested for antiinflammatory activity in rats by adjuvant arthritis test after peroral administration of 50 mg/kg dose; format: functional; conditions: route oral
Rattus norvegicus [5] = test: Compound was tested for antiinflammatory activity in rat by adjuvant arthritis test after peroral administration of 50 mg/kg dose; no significant effect; format: functional, organism-based; parameters: dose 50 mg/kg
Rattus norvegicus [6] = test: Compound was tested for antiinflammatory activity in rat by carrageenam edema test after peroral administration of 200 mg/kg dose; format: functional; conditions: route oral; procedure, shortened: as §1
Rattus norvegicus [7] = test: Compound was tested for antiinflammatory activity in Rat by carrageenam edema test after peroral administration of 200 mg/kg dose; format: functional; conditions: route oral; procedure, shortened: as §1
Rattus norvegicus [8] = test: Compound was tested for antiinflammatory activity in rat by carrageenam edema test after peroral administration of 200 mg/kg dose; no significant effect; format: functional, organism-based; parameters: dose 200 mg/kg; procedure, shortened: as §1
Rattus norvegicus [9] = test: Compound was tested for antiinflammatory activity in rat by adjuvant arthritis test after peroral administration of 50 mg/kg dose; format: functional; conditions: route oral
Mus musculus = test: Compound was tested for analgesic activity in mice by phenylquinone writhing test at dose of 200 mg/kg, po; format: functional
Procedure, shortened: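 Female mice received the drug orally in 1% acacia gum suspension (20 mL/kg) 1 h before i.p. 0.2 mL of 0.2% phenylquinone. Animals were caged individually and abdominal contractions counted over 20 min after injection; N = 4 mice per group; Dunnet's test.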

Rattus norvegicus [10] = test: Compound was tested for antiinflammatory activity in rats adjuvant arthritis test after peroral administration of 50 mg/kg dose; format: functional; conditions: route oral
Rattus norvegicus [11] = test: Compound was tested for antiinflammatory activity in rats by carrageenam induced pleurisy test at dose of 200 mg/kg, po; format: functional
Procedure, shortened: (§2)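 Rats were dosed orally (1% acacia gum suspension) at 48, 24 and 1 h before intrapleural carrageenan, per Di Rosa et al. Pleural exudate was assessed 6 h later as % reduction in volume and in leucocytes; N = 8 rats per group; Dunnet's test.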

Rattus norvegicus [12] = test: Compound was tested for antiinflammatory activity in rats by carrageenam induced pleurisy test at dose of 200 mg/kg, po,% reduction in leucocytes; format: functional; procedure, shortened: as §2
[13] = Compound was tested for lethal dose in mice after oral administration; format: ADME, organism-based; conditions: mouse, in vivo
Procedure, shortened: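 CD1 mice of both sexes given single oral dose of compound suspended in 1% acacia gum (20 mL/kg); LD50 calculated by probit method.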

With `CCNc1ccccc1-c1ccccc1NC(=O)Cc1ccc(O)cc1` the inhibition (Rattus norvegicus [1]) was “No significant effect” and the inhibition in vivo at 200 mg/kg (Rattus norvegicus [2]) was 45%.
For `CNc1ccccc1-c1ccccc1NC(=O)Cc1ccc([N+](=O)[O-])cc1`, the inhibition (Rattus norvegicus [3]) was “No significant effect” and the inhibition in vivo at 50 mg/kg (Rattus norvegicus [4]) was 16%.
For `CN(C)CCCNc1ccccc1-c1ccccc1NC(=O)Cc1ccc(Cl)cc1`, the inhibition (Rattus norvegicus [3]) was “No significant effect” and the inhibition in vivo at 50 mg/kg (Rattus norvegicus [4]) was 30%.
For `Nc1ccccc1-c1ccccc1NC(=O)Cc1ccc(O)cc1`, the inhibition (Rattus norvegicus [1]) was “No significant effect” and the inhibition in vivo at 200 mg/kg (Rattus norvegicus [2]) was 37%.
For `CCN(CC)CCNc1ccccc1-c1ccccc1NC(=O)Cc1ccccc1`, the inhibition (Rattus norvegicus [5]) was “No significant effect” and the inhibition in vivo at 200 mg/kg (Rattus norvegicus [6]) was 17%.
In the case of `COc1ccc(CC(=O)Nc2ccccc2-c2ccccc2NCCN(C)C)cc1`, the inhibition (Rattus norvegicus [1]) is reported as “No significant effect” and the inhibition in vivo at 200 mg/kg (Rattus norvegicus [2]) is reported as 65%.
For `CN(C)CCNc1ccccc1-c1ccccc1NC(=O)Cc1ccc(N)cc1`, the inhibition (Rattus norvegicus [1]) was “No significant effect” and the inhibition in vivo at 200 mg/kg (Rattus norvegicus [2]) was 16%.
With `CCCNc1ccccc1-c1ccccc1NC(=O)Cc1ccc(Cl)cc1` the inhibition (Rattus norvegicus [1]) was “No significant effect” and the inhibition in vivo at 200 mg/kg (Rattus norvegicus [2]) was 33%.
With `CN(C)CCNc1ccccc1-c1ccccc1NC(=O)Cc1ccc([N+](=O)[O-])cc1` the inhibition in vivo at 200 mg/kg (Rattus norvegicus [7]) was 54% and the inhibition (Rattus norvegicus [5]) was “No significant effect”.
In the case of `CNc1ccccc1-c1ccccc1NC(=O)Cc1ccc(O)cc1`, the inhibition (Rattus norvegicus [1]) is reported as “No significant effect” and the inhibition in vivo at 200 mg/kg (Rattus norvegicus [2]) is reported as 17%.
In the case of `CN(C)CCCNc1ccccc1-c1ccccc1NC(=O)Cc1ccc([N+](=O)[O-])cc1`, the inhibition (Rattus norvegicus [8]) is reported as “No significant effect” and the inhibition in vivo at 50 mg/kg (Rattus norvegicus [9]) is reported as 24%.
With `CCN(CC)CCCNc1ccccc1-c1ccccc1NC(=O)Cc1ccc([N+](=O)[O-])cc1` the inhibition (Rattus norvegicus [3]) was “No significant effect” and the inhibition in vivo at 50 mg/kg (Rattus norvegicus [4]) was 16%.
For `CCNc1ccccc1-c1ccccc1NC(=O)Cc1ccccc1`, the inhibition (Rattus norvegicus [1]) was “No significant effect” and the inhibition in vivo at 200 mg/kg (Rattus norvegicus [2]) was 30%.
`CCCCC1C(=O)N(c2ccccc2)N(c2ccccc2)C1=O` [PHENYLBUTAZONE] gave an inhibition in vivo at 200 mg/kg (Mus musculus) of 45%, an inhibition in vivo at 50 mg/kg (Rattus norvegicus [10]) of 66% and a Reduction (Rattus norvegicus [11]) of 43%. It also gave an inhibition in vivo at 200 mg/kg (Rattus norvegicus [2]) of 42%, a Reduction (Rattus norvegicus [12]) of 35% and an LD50 [13] of 650 mg/kg.
With `CCN(CC)CCNc1ccccc1-c1ccccc1NC(=O)Cc1ccc([N+](=O)[O-])cc1` the inhibition in vivo at 200 mg/kg (Mus musculus) was 34%, the inhibition in vivo at 50 mg/kg (Rattus norvegicus [10]) was 33% and the Reduction (Rattus norvegicus [11]) was 48%. It also gave a Reduction (Rattus norvegicus [12]) of 35%, an LD50 [13] of 1130 mg/kg and an inhibition in vivo at 200 mg/kg (Rattus norvegicus [6]) of 54%.
`CC(=O)Oc1ccccc1C(=O)O` [ASPIRIN] gave an inhibition in vivo at 200 mg/kg (Rattus norvegicus [2]) of 40% and an inhibition in vivo at 50 mg/kg (Rattus norvegicus [4]) of 32%.
With `COc1ccc(CC(=O)Nc2ccccc2-c2ccccc2NCCCN(C)C)cc1` the inhibition (Rattus norvegicus [1]) was “No significant effect” and the inhibition in vivo at 200 mg/kg (Rattus norvegicus [2]) was 16%.
In the case of `CCN(CC)CCCNc1ccccc1-c1ccccc1NC(=O)Cc1ccc(Cl)cc1`, the inhibition (Rattus norvegicus [3]) is reported as “No significant effect” and the inhibition in vivo at 50 mg/kg (Rattus norvegicus [4]) is reported as 29%.
In the case of `CNc1ccccc1-c1ccccc1NC(=O)Cc1ccc(OC)cc1`, the inhibition in vivo at 200 mg/kg (Rattus norvegicus [2]) is reported as 20% and the inhibition in vivo at 50 mg/kg (Rattus norvegicus [4]) is reported as 22%.
For `CCN(CC)CCNc1ccccc1-c1ccccc1NC(=O)Cc1ccc(N)cc1`, the inhibition (Rattus norvegicus [1]) was “No significant effect” and the inhibition in vivo at 200 mg/kg (Rattus norvegicus [2]) was 33%.
